From ChEMBL document CHEMBL3861950, “Design, synthesis and evaluation of novel 19F magnetic resonance sensitive protein tyrosine phosphatase inhibitors” (Medchemcomm, 2016)

Biological target: T1, Receptor-type tyrosine-protein phosphatase C (Homo sapiens, UniProt P08575)
T1 sequence (P08575 whole entry): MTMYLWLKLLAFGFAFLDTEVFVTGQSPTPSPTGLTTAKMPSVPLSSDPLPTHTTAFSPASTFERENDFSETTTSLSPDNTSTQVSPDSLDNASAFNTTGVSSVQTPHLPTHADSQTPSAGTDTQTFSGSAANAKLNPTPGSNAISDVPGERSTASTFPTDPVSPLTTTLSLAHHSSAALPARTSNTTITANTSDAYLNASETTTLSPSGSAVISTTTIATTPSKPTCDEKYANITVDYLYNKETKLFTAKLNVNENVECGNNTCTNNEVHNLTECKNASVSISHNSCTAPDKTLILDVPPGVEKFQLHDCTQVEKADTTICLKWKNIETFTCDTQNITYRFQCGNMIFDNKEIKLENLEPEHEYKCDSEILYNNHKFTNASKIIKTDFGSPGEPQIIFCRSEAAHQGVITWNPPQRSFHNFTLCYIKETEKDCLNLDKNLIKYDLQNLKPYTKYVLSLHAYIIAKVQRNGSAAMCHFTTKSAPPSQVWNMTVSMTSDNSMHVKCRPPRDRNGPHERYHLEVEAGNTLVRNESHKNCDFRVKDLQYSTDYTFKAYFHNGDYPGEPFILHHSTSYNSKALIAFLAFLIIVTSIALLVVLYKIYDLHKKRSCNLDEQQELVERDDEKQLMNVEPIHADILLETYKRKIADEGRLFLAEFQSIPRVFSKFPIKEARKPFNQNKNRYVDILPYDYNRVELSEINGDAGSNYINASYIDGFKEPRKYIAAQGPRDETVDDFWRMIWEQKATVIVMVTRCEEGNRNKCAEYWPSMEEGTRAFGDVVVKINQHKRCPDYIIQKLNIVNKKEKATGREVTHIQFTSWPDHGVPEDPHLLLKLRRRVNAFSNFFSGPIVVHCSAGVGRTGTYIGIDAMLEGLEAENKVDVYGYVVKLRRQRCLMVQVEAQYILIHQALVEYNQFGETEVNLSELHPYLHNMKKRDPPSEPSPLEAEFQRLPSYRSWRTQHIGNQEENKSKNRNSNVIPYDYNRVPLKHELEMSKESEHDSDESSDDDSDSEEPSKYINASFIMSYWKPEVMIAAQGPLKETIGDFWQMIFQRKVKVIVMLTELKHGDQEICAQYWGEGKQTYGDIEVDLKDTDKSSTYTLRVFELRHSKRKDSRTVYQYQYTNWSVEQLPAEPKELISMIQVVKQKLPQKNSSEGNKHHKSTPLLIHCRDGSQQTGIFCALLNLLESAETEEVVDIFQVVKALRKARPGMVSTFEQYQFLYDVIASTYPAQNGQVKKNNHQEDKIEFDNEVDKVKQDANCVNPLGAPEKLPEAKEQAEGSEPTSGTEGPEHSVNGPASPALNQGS
Test: Inhibition of recombinant CD45 (unknown origin) using pNPP as substrate by spectrophotometric method
Outline: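 Recombinant PTP prepared in-house, assayed with pNPP substrate in 50 mM 3,3-dimethylglutarate buffer pH 7.0 containing 1 mM EDTA and 150 mM NaCl at 25 °C, in 96-well format. p-Nitrophenol product was quantified by absorbance at 405 nm. Non-enzymatic pNPP hydrolysis was corrected using a no-enzyme control.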

## Cc1ccc(S(=O)(=O)NNC(=O)COc2ccc3cc(C(O)(C(F)(F)F)C(F)(F)F)c(O)cc3c2)cc1
  IC50: 16.1 µM
